# High-throughput results (PubChem)
# IMP-1 inh-1: blocks Pseudomonas aeruginosa IMP-1 metallo-beta-lactamase. 290,000 tested, 0.45% active. inhibition, % at 5.6 µM. AID 1556. purified IMP-1, nitrocefin hydrolysis, epi-absorbance fluorescence;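 active = inhibition above the mean plus 3 SD of all compounds in the same screening run, cut at about 4.5% in these data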;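 also: 0% = IMP-1 with DMSO and 100% = DMSO wells lacking enzyme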
#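 System: purified recombinant IMP-1 beta-lactamase. Medium: Zinc- and detergent-supplemented HEPES buffer, pH 7.1. Compound: one 5.6 µM dose […]. Schedule: 15 min preincubation plus 25 min reaction at 25 °C. Technique: Epi-absorbance fluorescence, 480 nm excitation, 530 nm emission.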
# VIM-2 inhibitor: inhibitors of Pseudomonas aeruginosa VIM-2 metallo-beta-lactamase; purified VIM-2, nitrocefin hydrolysis, epi-absorbance fluorescence; AID 1527; inhibition, % at 5.6 µM; 290,000 tested, 0.89% active;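 active = inhibition above the mean of all tested compounds plus 3 SD, cutoff set per screening run, cut at about 7.5% in these data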;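 also: red hydrolysis product quenches plate fluorescence so inhibitors raise well fluorescence; 0% = enzyme with DMSO and 100% = DMSO without enzyme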
# NALP1 inh: NALP1 inhibition. S. cerevisiae NALP1/ASC/caspase-1 growth, X-gal OD620, 72 h. inhibition, % at 10 µM. 280,000 tested, 0.61% active. AID 2071; in the data active = inhibition mostly above about 24%, no sharp cut-off; inactive = mostly below about 32%
# PolyA inh: inhibitors of polyadenylation in S. cerevisiae; S. cerevisiae SKY197-pL101 polyadenylation reporter, beta-gal luminescence; efflux-impaired pdr1/pdr3 knockout yeast; score 100 = 6 SD above DMSO; 300,000 tested, 0.02% active; activity score, % at 12 µM;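 active = lowest replicate activity score at least 50, where 100 means six control SD above control mean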;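 also: yeast exposed to compound for 9 h at 30 °C; higher score means more reporter readthrough which indicates perturbed polyadenylation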
# NLRP3 yeast inh: blocks the NALP3 inflammasome reconstituted in yeast | Yeast reconstituted NLRP3/ASC/caspase-1, beta-gal luminescence, 24 h | inhibition, % at 10 µM | 330,000 tested, 0.39% active | AID 2825;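 active = inhibition of 50% or more; inactive = inhibition below 50%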;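 also: plate controls were induced DMSO wells for no effect and uninduced yeast grown without galactose for full effect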
# SUMO Mot1 rescue: inhibitors of SUMOylation pathway: yeast Mot1-301 growth rescue | AID 2716 | 320,000 tested, 1% active | growth rescue, % at 18.8 µM | S. cerevisiae Mot1-301 growth rescue, ATP luminescence, 38.5C; percent above DMSO median, 100 means doubled;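 active = every valid replicate shows activation above 250% relative to neutral control wells; inactive = the rest, any valid replicate at or below 250%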;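 also: OY570 slx delta 5 strain wells were the positive control but not used for scaling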
# IMP-1 inh-2: IMP-1 inhibition, counter-screen for VIM-2 inhibitors | shares compounds with VIM-2 inhibitor | purified IMP-1, nitrocefin hydrolysis, epi-absorbance fluorescence | inhibition, % at 5.6 µM | 1,300 tested, under 10 active; call rule not given here;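 also: 0% = enzyme with vehicle and 100% = vehicle without enzyme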
# VIM-2 FRET ctr: inhibits VIM-2 in FRET assay to exclude epi-absorbance artifacts | shares compounds with VIM-2 inhibitor | purified VIM-2, CCF2 FRET substrate hydrolysis | inhibition, % at 5.6 µM | 1,300 tested, 23% active | AID 1857;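 active = inhibition above the mean of all tested compounds plus 3 SD, cut at about 19% in these data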;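 also: 0% = VIM-2 plus DMSO and 100% = no enzyme wells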
# TEM-1 inh: blocks E. coli TEM-1 beta-lactamase in VIM-2 selectivity screen; shares compounds with VIM-2 inhibitor; Purified TEM-1, nitrocefin hydrolysis, epi-absorbance fluorescence; inhibition, % at 5.6 µM; 1,300 tested, 3% active;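 active = inhibition above that campaign's mean inhibition plus 3 SD, cut at about 0.46% in these data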;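 also: 0% = TEM-1 with DMSO and 100% = TEM-1 with 100 µM potassium clavulanate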
# Target sequence (P62593 whole entry, looked up): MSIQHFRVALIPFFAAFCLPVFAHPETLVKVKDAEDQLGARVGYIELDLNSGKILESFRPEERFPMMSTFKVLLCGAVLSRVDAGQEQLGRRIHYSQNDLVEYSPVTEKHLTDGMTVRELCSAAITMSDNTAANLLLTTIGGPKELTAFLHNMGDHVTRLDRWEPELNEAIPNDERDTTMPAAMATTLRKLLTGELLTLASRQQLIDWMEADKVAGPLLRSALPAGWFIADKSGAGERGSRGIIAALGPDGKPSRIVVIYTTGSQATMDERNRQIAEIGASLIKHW
# VIM-2 inh conf: confirmation of P. aeruginosa VIM-2 metallo-beta-lactamase inhibitors; shares compounds with VIM-2 inhibitor; purified VIM-2, nitrocefin hydrolysis, epi-absorbance; inhibition, % at 5.6 µM; 1,300 tested, 96% active; AID 2187;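 active = inhibition of the VIM-2 beta-lactamase enzyme above about 11% from the earlier first-round screen, limit read from the data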;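 also: 0% = VIM-2 with DMSO and 100% = buffer wells without enzyme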
# Active calls of the source: *; u = inconclusive; x = no result given. Rows were chosen to be rich in hits. Some 2.9% of all compounds tested hit in one or more screens of this group.
SMILES,IMP-1 inh-1,VIM-2 inhibitor,NALP1 inh,PolyA inh,NLRP3 yeast inh,SUMO Mot1 rescue,IMP-1 inh-2,VIM-2 FRET ctr,TEM-1 inh,VIM-2 inh conf
c1ccc2[nH]c(CN3CCN(c4ncnc5c4oc4ccccc45)CC3)nc2c1,0,15*,-1,x,17,8,-2,-14,-8,27*
CCOC(=O)c1sc(NC(=S)NC(=O)c2ccco2)nc1C,-1,-1,26,-6,9,-3,x,x,x,x
Cc1ccc(C2=NN(C(=O)C3CCCO3)C(c3ccco3)C2)cc1 (stereo unspecified),-2,14*,-12,6,10,-17,-3,27*,-6,17*
CN(C)c1ccc(/C=C/c2cc[n+](C)cc2)cc1,-5,-2,-2,-11,14,6,x,x,x,x
Cn1c(C(=O)NCCCN2CCOCC2)cc2c(=O)n(C)c3ccccc3c21,-3,18*,18,4,-2,-7,-3,-2,-4,28*
Fc1cccc(CCN2CCNC[C@@H]2CC2CCCCC2)c1,x,x,x,x,10,63,x,x,x,x
CCCCc1n[nH]c(=S)n1Cc1ccc(Cl)cc1,-3,15*,-13,-7,20,1,-3,25*,-6,18*
CCN1CCN(CC(O)COc2ccc3c(C)cc(=O)oc3c2)CC1 (stereo unspecified),0,15*,4,6,0,33,-4,1,-7,23*
O=C1CCCC/C1=C/Nc1cccc(C(F)(F)F)c1,-3,13*,24,-19,-2,-11,-2,30*,1.4*,25*
Cc1ccc(/C=C/C(=O)c2ccc(O)cc2)cc1,-3,-2,-3,-21,24,185,x,x,x,x
Cc1ccc2oc(=O)c3cc(C(=O)NCCCN4C(C)CCCC4C)sc3c2c1 (stereo unspecified),1,12*,8,-7,15,5,-3,3,-10,17*
Cc1cc(=O)oc2cc(OCC(=O)NCCCN3CCOCC3)c(Cl)cc12,-2,0,7,18,-4,-3,x,x,x,x
Cc1cc(C)cc(OCC(=O)Nc2ccc(-n3cnnn3)cc2)c1,x,x,x,x,17,37,x,x,x,x
CCCc1cc(=O)oc2c3c(cc(OCC(=O)NCCCn4ccnc4)c12)OC(C)(C)CC3,0,17*,3,6,-9,412*,-3,-16,-4,28*
CN(C)CCNC(=O)c1ccc(-c2nn(C)c(=O)c3ccccc23)cc1,-3,32*,1,8,3,6,-3,-1,-5,50*
CC(NC(=O)c1ccccc1F)c1nnc(SCC(=O)NC2CCCCC2)n1C (stereo unspecified),-1,-4,12,5,-3,-10,x,x,x,x
O=C(NCc1ccc2c(c1)OCO2)c1cc2ccccc2oc1=O,-1,-2,28,5,-3,-3,x,x,x,x
Cc1c(OCC(=O)NCCCN2CCOCC2)ccc2c3c(c(=O)oc12)CCC3,-3,25*,13,-7,11,1,-2,1,-14,37*
CCC(C)N1CCNCC1 (stereo unspecified),-1,-2,2,2,5,125,x,x,x,x
Cc1csc(CNc2ncnc3ccc(-c4cccnc4)cc23)c1,x,x,x,x,15,-7,x,x,x,x
Cc1nc2ccccc2c2oc(C(=O)NCCCN3CCCC(C)C3)cc12 (stereo unspecified),-2,18*,5,14,5,-7,-3,2,-6,29*
CC1CCN(S(=O)(=O)c2cc(C(=O)Nc3ccccn3)ccc2Br)CC1,x,x,x,-7,5,0,x,x,x,x
Cc1nc(C(F)(F)F)ccc1C(=O)Nc1ccccc1N1CCOCC1,1,-2,18,u,7,461,x,x,x,x
O=C(Nc1ccc2nc(-c3cccnc3)[nH]c2c1)c1ccccc1F,-1,49*,19,-3,6,x,-1,0,-1,4
Cc1cccc(C(=O)NCC(=O)N2CCN(S(=O)(=O)c3ccc4c(c3)OCCO4)CC2)c1,x,x,x,x,20,27,x,x,x,x
SMILES,IMP-1 inh-1,VIM-2 inhibitor,NALP1 inh,PolyA inh,NLRP3 yeast inh,SUMO Mot1 rescue,IMP-1 inh-2,VIM-2 FRET ctr,TEM-1 inh,VIM-2 inh conf
CC(C)Cn1c(-c2ccco2)nc2c(c(=O)c3ccccc3n2C)c1=O,-2,13*,25,2,19,34,-3,-3,-5,32*
O=C(Nc1ccc(N2CCCC2)cc1)C(c1ccccc1)c1ccccc1,0,-2,4,-6,9,2,x,x,x,x
Cc1ccc(COc2ccsc2-c2n[nH]c(=S)n2C)cc1,-3,34*,4,7,-3,-5,-3,62*,-7,41*
COc1ccc(C(=O)Nc2ccc(O)c3ccccc23)cc1,x,x,x,-2,4,48,x,x,x,x
CCN(c1ccc(OC)cc1)S(=O)(=O)c1nnc(NC(=O)c2ccccc2Cl)s1,-2,1,2,0,16,27,x,x,x,x
Cc1ccc(S(=O)(=O)c2cn(C)c3cc(N4CCN(C)CC4)c(F)cc3c2=O)cc1,-6,3,-1,1,3,-4,x,x,x,x
COc1ccc([C@H]2CC(=O)C=C(c3ccc(F)cc3OCc3ccccc3)C2)cc1OC,x,x,x,x,7,2,x,x,x,x
O=C(c1ccco1)N1CCN(C(=O)N2CCCCC2)CC1,-4,-1,10,23,14,-2,x,x,x,x
O=C1C(=O)N(O)C2CCCCC2N1O (stereo unspecified),-3,13*,24,-11,26,5,-4,47*,-7,24*
CN1CCN(C(=O)c2ccc(-c3nn(C)c(=O)c4ccccc34)cc2)CC1,-4,70*,x,0,13,-7,-1,-8,1.5*,79*
Cc1cccc(-c2n[nH]c(=S)n2-c2ccccc2)c1[N+](=O)[O-],-2,34*,-6,14,10,-6,-2,62*,-7,44*
O=C(NC1CCN(Cc2ccccc2)CC1)C1CCN(S(=O)(=O)c2ccccc2)CC1,-1,1,1,4,17,-9,x,x,x,x
COC(=O)c1c(NC(=O)C(=O)NCCCN2CCOCC2)sc2c1CC(C)(C)OC2,-9,13*,8,-4,-12,-10,-3,2,-4,20*
CCOCC(=O)Nc1nc2ccc(C)cc2s1,2,-4,-92,-11,47,8,x,x,x,x
